According to ChEMBL document CHEMBL1122354, “Synthesis and antiarrhythmic activity of new [(dialkylamino)alkyl]pyridylacetamides” (1983):
Calls of active or inactive are those of the source. No cut-off for these calls is given here.

What was measured:
Canis familiaris [1] = test: Antiarrhythmic potential in conscious dogs; value ranges from +190 to +270; format: functional, Canis lupus familiaris, Heart
Method in brief: (§1)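 Mongrel dogs with experimental myocardial infarction, conscious, with ventricular tachycardia or runs of VT. Dosed 50 mg/kg orally as solution in distilled water or acacia gum during the acute phase (16–36 h). Positive response means ≥60% suppression of ventricular arrhythmias or induction of sinus rhythm. The duration of effect was recorded in min.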

Canis familiaris [2] = test: Intracardiac conduction in anesthetized dogs, measured as HV; HV being the conduction time in specific intraventricular tissue; value ranges from +2 to +-50; format: functional, Canis lupus familiaris, Cardiac ventricle
Method in brief: (§2)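 Mongrel dogs under sodium pentobarbital anesthesia. His bundle electrogram recorded via left heart catheterization. His potentials recorded before dosing and 5 and 15 min after each intravenous dose, at different pacing rates. SH (stimulus to His deflection) and HV intervals measured.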

Canis familiaris [3] = test: Intracardiac conduction in anesthetized dogs, measured as SH; SH being the atrial His bundle conduction time; value ranges from +10 to +50; format: functional, Canis lupus familiaris, Atrioventricular bundle; method in brief: as §2
Canis familiaris [4] = test: Antiarrhythmic potential in conscious dogs; the value ranges from +8 to +-240; format: functional, Canis lupus familiaris, Heart; method in brief: as §1
Canis familiaris [5] = test: Intracardiac conduction in anesthetized dogs, measured as SH; SH being the atrial His bundle conduction time; format: functional, Canis lupus familiaris, Atrioventricular bundle; method in brief: as §2
Canis familiaris [6] = test: (§3) Intracardiac conduction in anesthetized dogs, measured as HV; HV being the conduction time in specific intraventricular tissue; format: functional, Canis lupus familiaris, Cardiac ventricle; design: concentration or dose not given beside the values; method in brief: as §2
Canis familiaris [7] = test: Antiarrhythmic potential in conscious dogs; format: functional, Canis lupus familiaris, Heart; method in brief: as §1
Canis familiaris [8] = test: Intracardiac conduction in anesthetized dogs, measured as SH; SH being the atrial His bundle conduction time; value ranges from +4 to +-85; format: functional, Canis lupus familiaris, Atrioventricular bundle; method in brief: as §2
Canis familiaris [9] = test: Antiarrhythmic potential in conscious dogs was calculated and found that after 60 minutes the dogs died.; format: functional, Canis lupus familiaris, Heart
Canis familiaris [10] = test: Antiarrhythmic potential in conscious dogs; value ranges from +80 to +360; format: functional, Canis lupus familiaris, Heart; method in brief: as §1
Canis familiaris [11] = test: Antiarrhythmic potential in conscious dogs; Inactive.; format: functional, organism-based; conditions: Canis lupus familiaris; Heart; method in brief: as §1
Canis familiaris [12] = test: as §3; format: functional, Canis lupus familiaris, Cardiac ventricle; method in brief: as §2
Canis familiaris [13] = test: Antiarrhythmic potential in conscious dogs; was tested and found that after 90 min the dogs died.; format: functional, Canis lupus familiaris, Heart
Canis familiaris [14] = test: Intracardiac conduction in anesthetized dogs, measured as HV; HV being the conduction time in specific intraventricular tissue; value ranges from + 60 to+135; format: functional, Canis lupus familiaris, Cardiac ventricle; method in brief: as §2
Canis familiaris [15] = test: Intracardiac conduction in anesthetized dogs, measured as SH; SH being the atrial His bundle conduction time; Value ranges from +8 to +100; format: functional, Canis lupus familiaris, Atrioventricular bundle; method in brief: as §2
Canis familiaris [16] = test: Antiarrhythmic potential in conscious dogs; the value ranges from +30 to +60; format: functional, Canis lupus familiaris, Heart
Canis familiaris [17] = test: Antiarrhythmic potential in conscious dogs; inactive.; format: functional, organism-based; conditions: Canis lupus familiaris; Heart; method in brief: as §1
Canis familiaris [18] = test: Intracardiac conduction in anesthetized dogs, measured as HV; HV being the conduction time in specific intraventricular tissue; value ranges from 35-80; format: functional, Canis lupus familiaris, Cardiac ventricle; method in brief: as §2
Canis familiaris [19] = test: Intracardiac conduction in anesthetized dogs, measured as SH; SH being the atrial His bundle conduction time; value ranges from +50 to +85; format: functional, Canis lupus familiaris, Atrioventricular bundle; method in brief: as §2
Canis familiaris [20] = test: Antiarrhythmic potential in conscious dogs; value ranges from +155 to +300; format: functional, Canis lupus familiaris, Heart; method in brief: as §1
Canis familiaris [21] = test: Intracardiac conduction in anesthetized dogs, measured as SH; SH being the atrial His bundle conduction time; value ranges from +70 to +120; format: functional, Canis lupus familiaris, Atrioventricular bundle; method in brief: as §2
Canis familiaris [22] = test: Intracardiac conduction in anesthetized dogs, measured as HV; HV being the conduction time in specific intraventricular tissue; value ranges from +100 to +210; format: functional, Canis lupus familiaris, Cardiac ventricle; method in brief: as §2
Canis familiaris [23] = test: Intracardiac conduction in anesthetized dogs, measured as SH; SH being the atrial His bundle conduction time; Value ranges from +0 to +10; format: functional, Canis lupus familiaris, Atrioventricular bundle; method in brief: as §2
Canis familiaris [24] = test: Antiarrhythmic potential in conscious dogs; value ranges from 210-270; format: functional, Canis lupus familiaris, Heart; method in brief: as §1
Canis familiaris [25] = test: Intracardiac conduction in anesthetized dogs, measured as SH; SH being the atrial His bundle conduction time; value ranges from +30 to +-55; format: functional, Canis lupus familiaris, Atrioventricular bundle; method in brief: as §2
Canis familiaris [26] = test: Antiarrhythmic potential in conscious dogs; value ranges from +50 to +60; format: functional, Canis lupus familiaris, Heart; method in brief: as §1
Canis familiaris [27] = test: Antiarrhythmic potential in conscious dogs; value ranges from +20 to +270; format: functional, Canis lupus familiaris, Heart; method in brief: as §1
Canis familiaris [28] = test: Intracardiac conduction in anesthetized dogs, measured as HV; HV being the conduction time in specific intraventricular tissue; value ranges from +25 to +30; format: functional, Canis lupus familiaris, Cardiac ventricle; method in brief: as §2
Canis familiaris [29] = test: Intracardiac conduction in anesthetized dogs, measured as SH; SH being the atrial His bundle conduction time; value ranges from +15 to +20; format: functional, Canis lupus familiaris, Atrioventricular bundle; method in brief: as §2
Canis familiaris [30] = test: Antiarrhythmic potential in conscious dogs; value ranges from +120 to +380; format: functional, Canis lupus familiaris, Heart; method in brief: as §1
Canis familiaris [31] = test: Intracardiac conduction in anesthetized dogs, measured as HV; HV being the conduction time in specific intraventricular tissue value ranges from +20 to +30; format: functional, Canis lupus familiaris, Cardiac ventricle; method in brief: as §2
Canis familiaris [32] = test: Intracardiac conduction in anesthetized dogs, measured as SH; SH being the atrial His bundle conduction time value ranges from +15 to +35; format: functional, Canis lupus familiaris, Atrioventricular bundle; method in brief: as §2
Canis familiaris [33] = test: Antiarrhythmic potential in conscious dogs;Value ranges from +27 to +280; format: functional, Canis lupus familiaris, Heart; method in brief: as §1
Canis familiaris [34] = test: Intracardiac conduction in anesthetized dogs, measured as HV; HV being the conduction time in specific intraventricular tissue; Value ranges from 20-33; format: functional, Canis lupus familiaris, Cardiac ventricle; method in brief: as §2
Canis familiaris [35] = test: Intracardiac conduction in anesthetized dogs, measured as SH; SH being the atrial His bundle conduction time; Value ranges from +20 to +70; format: functional, Canis lupus familiaris, Atrioventricular bundle; method in brief: as §2
Canis familiaris [36] = test: Antiarrhythmic potential in conscious dogs; value ranges from +45 to +360; format: functional, Canis lupus familiaris, Heart; method in brief: as §1
Canis familiaris [37] = test: Intracardiac conduction in anesthetized dogs, measured as HV; HV being the conduction time in specific intraventricular tissue; value ranges from +45 to +100; format: functional, Canis lupus familiaris, Cardiac ventricle; method in brief: as §2
Canis familiaris [38] = test: Intracardiac conduction in anesthetized dogs, measured as SH; SH being the atrial His bundle conduction time; value ranges from +40 to +100; format: functional, Canis lupus familiaris, Atrioventricular bundle; method in brief: as §2
Canis familiaris [39] = test: Antiarrhythmic potential in conscious dogs; value ranges from +165 to +405; format: functional, Canis lupus familiaris, Heart; method in brief: as §1
Canis familiaris [40] = test: Intracardiac conduction in anesthetized dogs, measured as SH; SH being the atrial His bundle conduction time; value ranges from +25 to +30; format: functional, Canis lupus familiaris, Atrioventricular bundle; method in brief: as §2
Canis familiaris [41] = test: Intracardiac conduction in anesthetized dogs, measured as HV; HV being the conduction time in specific intraventricular tissue; value ranges from +0 to +30; format: functional, Canis lupus familiaris, Cardiac ventricle; method in brief: as §2

CC(C)CCC(CCN(C(C)C)C(C)C)(C(N)=O)c1ccccn1 (stereo unspecified)
Actual duraction (Canis familiaris [1]): 270 min | Variation/Control (Canis familiaris [2]): 50% | Variation/Control (Canis familiaris [3]): 50%

CC(C)CC(CCN(C(C)C)C(C)C)(C(N)=O)c1ccncc1 (stereo unspecified)
Actual duraction (Canis familiaris [4]): 240 min | Variation/Control (Canis familiaris [5]): 110% | Variation/Control (Canis familiaris [6]): 45%

CC(C)CC(CCN(C(C)C)C1CCCCC1)(C(N)=O)c1ccccn1 (stereo unspecified)
Actual duraction (Canis familiaris [7]): 300 min | Variation/Control (Canis familiaris [8]): 85% | Variation/Control (Canis familiaris [6]): 50%

CC(C)CC(CCN(C1CCCCC1)C1CCCCC1)(C(N)=O)c1ccccn1 (stereo unspecified)
Variation/Control (Canis familiaris [5]): 45% | Variation/Control (Canis familiaris [6]): 75% | Actual duraction (Canis familiaris [9]): 60 min

CCC(C)C(CCN(C(C)C)C(C)C)(C(N)=O)c1ccccn1 (stereo unspecified)
Actual duraction (Canis familiaris [7]): 240 min | Variation/Control (Canis familiaris [5]): 0% | Variation/Control (Canis familiaris [6]): 30%

CC(C)N(CCC(C(N)=O)(c1ccccn1)C(C)C)C(C)C (stereo unspecified)
Actual duraction (Canis familiaris [10]): 360 min | Variation/Control (Canis familiaris [5]): 10% | Variation/Control (Canis familiaris [6]): 0%

CCCN(CCC)CCC(CC(C)C)(C(N)=O)c1ccccn1 (stereo unspecified)
Actual duraction (Canis familiaris [11]): inactive | Variation/Control (Canis familiaris [5]): 20% | Variation/Control (Canis familiaris [6]): 0%

CC(C)CC(CCCN(C(C)C)C(C)C)(C(N)=O)c1ccccn1 (stereo unspecified)
Actual duraction (Canis familiaris [7]): 30 min | Variation/Control (Canis familiaris [12]): 0% | Variation/Control (Canis familiaris [5]): 15%

CCC(C)N(CCC(CC(C)C)(C(N)=O)c1ccccn1)C(C)CC (stereo unspecified)
Actual duraction (Canis familiaris [13]): 90 min | Variation/Control (Canis familiaris [14]): 135% | Variation/Control (Canis familiaris [15]): 100%

CC(C)N(CCC(C(N)=O)(c1ccccc1)c1ccccn1)C(C)C (stereo unspecified) [DISOPYRAMIDE]
Actual duraction (Canis familiaris [16]): 60 min

CC(C)N(CCC(Cc1ccccc1)(C(N)=O)c1ccccn1)C(C)C (stereo unspecified)
Actual duraction (Canis familiaris [17]): inactive | Variation/Control (Canis familiaris [18]): 80% | Variation/Control (Canis familiaris [19]): 85%

CCC(CCN(C(C)C)C(C)C)(C(N)=O)c1ccccn1 (stereo unspecified)
Actual duraction (Canis familiaris [20]): 300 min | Variation/Control (Canis familiaris [5]): 20% | Variation/Control (Canis familiaris [6]): 0%

CCCCCC(CCN(C(C)C)C(C)C)(C(N)=O)c1ccccn1 (stereo unspecified)
Actual duraction (Canis familiaris [7]): 180 min | Variation/Control (Canis familiaris [21]): 120% | Variation/Control (Canis familiaris [22]): 210%

CC(C)CC(CCN1CCOCC1)(C(N)=O)c1ccccn1 (stereo unspecified)
Actual duraction (Canis familiaris [17]): inactive | Variation/Control (Canis familiaris [12]): 0% | Variation/Control (Canis familiaris [23]): 10%

CC(C)N(CCC(C(N)=O)(c1ccccn1)C1CCCCC1)C(C)C (stereo unspecified)
Actual duraction (Canis familiaris [24]): 270 min | Variation/Control (Canis familiaris [25]): 55% | Variation/Control (Canis familiaris [6]): 40%

CCCC(CCN(C(C)C)C(C)C)(C(N)=O)c1ccccn1 (stereo unspecified)
Actual duraction (Canis familiaris [7]): 35 min | Variation/Control (Canis familiaris [12]): 0% | Variation/Control (Canis familiaris [5]): 15%

CC(C)CC(CCN(C(C)C)C(C)C)(C(N)=O)c1cccnc1 (stereo unspecified)
Actual duraction (Canis familiaris [7]): 45 min | Variation/Control (Canis familiaris [12]): 25% | Variation/Control (Canis familiaris [5]): 20%

C=C[C@H]1CN2CC[C@H]1C[C@@H]2[C@@H](O)c1ccnc2ccc(OC)cc12 [QUINIDINE]
Actual duraction (Canis familiaris [26]): 60 min

CCN(CC)CCC(CC(C)C)(C(N)=O)c1ccccn1 (stereo unspecified)
Actual duraction (Canis familiaris [17]): inactive | Variation/Control (Canis familiaris [5]): 15% | Variation/Control (Canis familiaris [6]): 0%

CC(C)CC(CCN1C(C)CCCC1C)(C(N)=O)c1ccccn1 (stereo unspecified)
Actual duraction (Canis familiaris [27]): 270 min | Variation/Control (Canis familiaris [28]): 30% | Variation/Control (Canis familiaris [29]): 20%

CC(C)CC(CCN(C(C)C)C(C)C)(C(N)=O)c1ccccn1 (stereo unspecified) [PENTISOMIDE]
Actual duraction (Canis familiaris [30]): 380 min | Variation/Control (Canis familiaris [31]): 30% | Variation/Control (Canis familiaris [32]): 35%

CCC(CC)C(CCN(C(C)C)C(C)C)(C(N)=O)c1ccccn1 (stereo unspecified)
Actual duraction (Canis familiaris [33]): 280 min | Variation/Control (Canis familiaris [34]): 33% | Variation/Control (Canis familiaris [35]): 70%

CC(C)N(CCC(CC1CCCCC1)(C(N)=O)c1ccccn1)C(C)C (stereo unspecified)
Actual duraction (Canis familiaris [36]): 360 min | Variation/Control (Canis familiaris [37]): 100% | Variation/Control (Canis familiaris [38]): 100%

CC(C)N(CCC(C(N)=O)c1ccccn1)C(C)C (stereo unspecified)
Actual duraction (Canis familiaris [17]): inactive | Variation/Control (Canis familiaris [5]): 0% | Variation/Control (Canis familiaris [6]): 0%

CC(C)N(CCC(CC(C)(C)C)(C(N)=O)c1ccccn1)C(C)C (stereo unspecified)
Actual duraction (Canis familiaris [39]): 405 min | Variation/Control (Canis familiaris [40]): 30% | Variation/Control (Canis familiaris [41]): 30%
